Shown are actives, neighbours in structure and some others; about 2.3% of the full set was active somewhere.
SR-BI DiI-HDL act = enhances SR-BI lipid uptake from DiI-HDL; CHO ldlA[mSR-BI] cells, DiI-HDL uptake fluorescence, 3 h; 100 = double the neutral-control signal; activation, % at 12.5 µM; 0.096% of 320,000 active; AID 504775;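 active = mean replicate activation of at least 60% and every replicate at or above 60%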;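 also: 0% = median plate neutral-control signal and 100% = twice that signal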
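system = CHO ldlA[mSR-BI] cells, LDL receptor-null, SR-BI overexpressing | medium = Ham's F12 with 0.5% BSA, HEPES 25 mM, pH 7.4 | probe or stimulus = DiI-HDL 10 µg/mL | compound dosing = single-point compound dose | incubation = compound exposure 3 h, 37 °C | technique = DiI fluorescence, bottom read | read-out = cell-associated DiI fluorescence as measure of HDL uptake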
CAL PDZ FP-1 = CAL PDZ (human) peptide binding inhibition | Q9HD26 | purified CAL PDZ, TMR-peptide fluorescence polarization, 1 h | inhibition, % at 24.9 µM | 0.92% of 300,000 active;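 active = mean inhibition of at least 30% with at least half of replicates also reaching 30%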;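 also: 0% = DMSO neutral control and 100% = excess unlabeled competitor peptide PRC23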
CAL PDZ FP-2 = blocks peptide binding to human CAL PDZ domain; Q9HD26; purified CAL PDZ, TMR-peptide fluorescence polarization, 1 h; inhibition, % at 20 µM; 0.02% of 330,000 active;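 active = highest replicate inhibition of at least 40%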;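 also: plate controls were DMSO neutral control wells for no effect and unlabeled competitor peptide control wells for full effect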
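Read-out basis: mP drop reported as inhibition | Assay system: Tagged CAL PDZ protein CerCALP, purified | Benchmarks: Unlabelled peptide for full inhibition, DMSO wells as neutral | Schedule: 1 h incubation at room temperature before polarization reading | Buffer or medium: Sodium phosphate/NaCl buffer pH 7.4 with TCEP, IgG, Thesit | Doses: Single point, 20 µM | Measured by: Fluorescence polarization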
ATG4B inh = ATG4B (human) cysteine protease inhibition. ATG4B cleavage of LC3-PLA2, NBD-HPC fluorescence, 1 h. inhibition, % at 8.33 µM. 0.51% of 340,000 active. AID 504462; in the data active = inhibition above about 40%
SR-BI HDL uptake = inhibitors of mouse SR-BI mediated HDL lipid uptake; Q61009; ldlA[mSR-BI] CHO cells, DiI-HDL uptake fluorescence, 3 h; inhibition, % at 12.5 µM; 0.96% of 320,000 active; AID 488896;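 active = mean replicate inhibition of at least 70% and a set share of replicates each scoring 70 or more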;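 also: 0% = median of neutral control wells and 100% = median of positive control wells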
Target sequence (Q61009 whole entry, looked up): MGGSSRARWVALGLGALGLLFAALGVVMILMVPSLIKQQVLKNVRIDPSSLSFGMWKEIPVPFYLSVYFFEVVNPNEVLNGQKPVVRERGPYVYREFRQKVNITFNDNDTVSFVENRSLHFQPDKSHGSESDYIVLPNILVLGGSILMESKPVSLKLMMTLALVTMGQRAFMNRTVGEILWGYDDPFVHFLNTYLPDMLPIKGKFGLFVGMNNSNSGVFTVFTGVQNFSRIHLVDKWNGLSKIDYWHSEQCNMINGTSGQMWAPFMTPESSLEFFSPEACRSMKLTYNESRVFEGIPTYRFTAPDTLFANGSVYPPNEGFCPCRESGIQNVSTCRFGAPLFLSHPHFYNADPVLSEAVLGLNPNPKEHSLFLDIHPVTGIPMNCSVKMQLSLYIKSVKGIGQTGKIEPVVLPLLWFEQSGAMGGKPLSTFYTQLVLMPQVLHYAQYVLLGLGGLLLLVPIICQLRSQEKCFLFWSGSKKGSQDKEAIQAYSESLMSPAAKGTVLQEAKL
Active calls of the source: *; nt = no result shown; + = active, no number.

SMILES | SR-BI DiI-HDL act | CAL PDZ FP-1 | CAL PDZ FP-2 | ATG4B inh | SR-BI HDL uptake
Oc1ccc(C(=Nc2ccccc2)c2ccccc2)c(O)c1 | 2 | -6 | -2 | 4 | -2
CCc1ccc(N=c2c([N+](=O)[O-])nn(-c3ccccc3)n2O)cc1 | -15 | nt | 0 | -2 | 15
CCCc1cnc(N2CCN(C(=O)c3ccc(OC)cc3)CC2)nc1 | 1 | -5 | -2 | -2 | -1
CC(=O)c1sc2nc(-c3cccs3)cc(C(F)(F)F)c2c1N | -72 | 1 | 1 | -21 | 72*
COc1ccc(C(=O)NC2CCN(C(=O)NCc3ccccc3)CC2)cc1 | -10 | 1 | -1 | -7 | 10
Cc1ccc(S(=O)(=O)c2c(O)c3ccc(C(=O)O)cc3[nH]c2=O)cc1 | 6 | 0 | 1 | -9 | -6
COc1ccc2c(CC(=O)OCC(=O)Nc3cccc(S(N)(=O)=O)c3)coc2c1 | 6 | 50* | -1 | -11 | -6
Cc1ccc(-c2cc(-c3ccco3)c3c(N)c(C(=O)NN)oc3n2)cc1 | -78 | -5 | 0 | -26 | 78*
NC(=O)c1c(NC(=O)c2ccccc2F)sc2c1CCCC2 | -57 | 77* | 2 | -2 | 57
COc1cc(Cl)ccc1OCc1cc(C(=O)N(C)CC2CCCCO2)no1 (stereo not given) | 15 | -2 | -2 | 0 | -15
COc1cc[n+]([O-])cc1[N+](=O)[O-] | 17 | nt | 0 | 4 | -17
Cc1nc([N+](=O)[O-])cn1CC(=O)Nc1ccc([N+](=O)[O-])cc1 | 6 | 2 | -1 | 0 | -6
Cc1cc(NC(=O)COC(=O)[C@H](Cc2ccccc2)NC(=O)c2ccco2)no1 | 20 | -1 | 0 | -6 | -20
Cc1ccccc1C(=O)NN1CCOCC1 | 20 | 82* | 0 | -1 | -20
CCn1ccnc1CN(C)C(=O)CCc1nnc(CCC2CCCCC2)o1 | 8 | 1 | 1 | -5 | -8
O=C(O)c1ccc2c(c1)C1C=CCC1C(c1ccncc1)N2 (stereo not given) | 3 | -1 | -1 | -1 | -3
N#Cc1nc(COc2ccc(Cl)cc2Cl)oc1N1CCN(c2ccccc2)CC1 | 118* | nt | 0 | -4 | -118
C/C(=N\NC(=S)NC1CCCCC1)c1c(F)cccc1F | -15 | 44* | 0 | 4 | 15
CCCOc1cccc(C2C(C(=O)c3ccc(C)o3)=C(O)C(=O)N2c2nc(C)c(C(C)=O)s2)c1 (stereo not given) | 4 | -6 | -6 | -7 | -4
Cc1cc(Cl)cc(C)c1OCC(=O)NC1CCCCCC1 | 6 | 48* | 0 | 9 | -6
O=C(Cn1cnc(S(=O)(=O)N2CCCC2)c1)Nc1cccc(Br)c1 | 14 | 50* | -1 | -8 | -14
O=C(NNC(=O)c1ccccc1O)c1cc2ccccc2o1 | -145 | nt | 0 | -1 | 145*
Cc1ccc(-c2cc(C(=O)Nc3cc(C)on3)c3ccccc3n2)c(C)c1 | -78 | nt | -1 | 1 | 78*
COc1ccc(CNC(=O)C[C@H]2C[C@H](C(=O)N3CCOCC3)[C@@]3(CCC4CCCC4)c4[nH]c5cc(CCC(=O)N(C)C)ccc5c4CCN3C2=O)cc1OC | -7 | 51* | 0 | -15 | 7
COc1ccc(C)cc1NC(=O)CCc1c(C)nn(-c2ccc(N3CCCCC3)nn2)c1C | -71 | -3 | -3 | 1 | 71*
SMILES | SR-BI DiI-HDL act | CAL PDZ FP-1 | CAL PDZ FP-2 | ATG4B inh | SR-BI HDL uptake
CC1CCCN(C(=O)CN(C)S(=O)(=O)c2ccc3c(c2)c(=O)n(C)c(=O)n3C)C1 (stereo not given) | -13 | nt | 0 | 8 | 13
CCCC(=O)Nc1cc(C(F)(F)F)ccc1N1CCOCC1 | 10 | 35* | 1 | 1 | -10
S=C(NCc1ccccc1)Nc1ccc(Cl)cc1 | -3 | 2 | -1 | 27 | 3
CCSc1ccc([C@@H]2[C@@H]3C(=O)N(C)C(=O)[C@@H]3[C@]3(C(=O)OC)CCCCN23)cc1OC | 67* | 2 | 0 | -9 | -67
Cc1ccc(C2/C(=C(/O)c3ccc4c(c3)CC(C)O4)C(=O)C(=O)N2CCCn2ccnc2)cc1 (stereo not given) | 26 | -3 | -2 | -9 | -26
CCOC(=O)[C@@H]1CSCCS(=O)(=O)N1 | 15 | -4 | -1 | 3 | -15
CCOc1ccc(N(C(C)C(=O)Nc2cccnc2)S(C)(=O)=O)cc1 (stereo not given) | -6 | 10 | 0 | 1 | 6
Oc1c(Cl)cc(Cl)cc1/C=N/Nc1ncc(Br)cn1 | -130 | -3 | -1 | -9 | 130*
CCOC(=O)C1CCN(C(=O)CNC(=O)c2nn(-c3ccc(OC)cc3)c(=O)c3ccccc23)CC1 | nt | 1 | -1 | -5 | nt
Cc1ccc(C(=O)N2CC(C)CC(C)C2)cc1NC1=NC2CS(=O)(=O)CC2S1 (stereo not given) | 10 | 9 | -1 | -4 | -10
COc1cccc(NC(=O)CN(C)CC(=O)Nc2ccc(Br)cc2)c1 | -5 | 47* | -2 | -9 | 5
O=C(C1CCN(S(=O)(=O)c2ccc(Br)s2)CC1)N1CCc2ccccc21 | -21 | 3 | 0 | 41* | 21
Cc1c(Cc2ccccc2)sc(/N=C/c2c(O)ccc3ccccc23)c1C(N)=O | -1 | nt | -1 | 52* | 1
CC(CC(=O)c1ccc(F)cc1)N1CCN(c2ccccc2)CC1 (stereo not given) | 11 | 1 | 0 | -3 | -11
Cn1c(=O)c(=O)n(C)c2cc(S(=O)(=O)CCC(=O)Nc3ccc(C(F)(F)F)cc3)ccc21 | 11 | 2 | -2 | 9 | -11
CCCn1c(SCC(=O)Nc2cc(Cl)ccc2OC)n[nH]c1=O | -17 | -2 | 0 | 1 | 17
CSc1ncccc1C(=O)NCc1nnc2ccccn12 | 8 | -4 | 0 | 1 | -8
O=C(CN1C(=O)NC2(CCc3ccccc32)C1=O)Nc1cccc(Cl)c1 (stereo not given) | nt | -3 | -1 | -3 | nt
Nc1nc(SCc2cccnc2)c2ncn(C3OC(CO)C(O)C3O)c2n1 (stereo not given) | 26 | nt | -1 | 2 | -26
O=C1CCCCC/C1=N/Nc1ccc(OCc2ccccc2)cc1 | -19 | nt | -1 | 0 | 19
COc1cc(NC(=O)c2cc3ccccc3cc2OC)ccc1NC(=O)c1cccs1 | nt | 2 | 0 | -13 | 71*
CCOC(=O)C1=C(c2ccccc2)NC(=S)NC1C (stereo not given) | -72 | -1 | -1 | 1 | 72*
O=c1cc(Cn2ccnc2)c2cc(O)ccc2o1 | -78 | 3 | -2 | 2 | 78*
C=CCN1C(=O)C(Cc2cccc(Cl)c2)SC1=Nc1ccc(C(=O)O)cc1 (stereo not given) | 63* | -3 | -2 | -6 | -63
Nc1nc2nc(-c3ccccc3)cc(C(F)(F)F)c2s1 | 6 | -4 | -1 | 4 | -6

High-throughput results (PubChem BioAssay)
